In ChEMBL document CHEMBL3286320, “Design, Synthesis, and Optimization of Balanced Dual NK1/NK3 Receptor Antagonists” (ACS Med Chem Lett, 2014):

What was measured:
Substance-P receptor = Substance-P receptor (Homo sapiens, UniProt P25103); assay: Displacement of [125I]-Bolton Hunter-substance P from human NK1 receptor expressed in human U373MG cells; assay type: cell-based, U-373MG ATCC
In short: (§1)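 Radioligand binding on membranes: NK1 on membranes from U-373MG cells, which express the receptor endogenously; NK3 on membranes from CHO cells stably expressing the recombinant human receptor.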

Neuromedin-K receptor = target: T1, Neuromedin-K receptor (Homo sapiens, UniProt P29371); assay: Displacement of [3H]-SR142801 from human NK3 receptor expressed in recombinant CHO cells; assay type: cell-based; in short: as §1
T1 sequence (P29371 whole entry): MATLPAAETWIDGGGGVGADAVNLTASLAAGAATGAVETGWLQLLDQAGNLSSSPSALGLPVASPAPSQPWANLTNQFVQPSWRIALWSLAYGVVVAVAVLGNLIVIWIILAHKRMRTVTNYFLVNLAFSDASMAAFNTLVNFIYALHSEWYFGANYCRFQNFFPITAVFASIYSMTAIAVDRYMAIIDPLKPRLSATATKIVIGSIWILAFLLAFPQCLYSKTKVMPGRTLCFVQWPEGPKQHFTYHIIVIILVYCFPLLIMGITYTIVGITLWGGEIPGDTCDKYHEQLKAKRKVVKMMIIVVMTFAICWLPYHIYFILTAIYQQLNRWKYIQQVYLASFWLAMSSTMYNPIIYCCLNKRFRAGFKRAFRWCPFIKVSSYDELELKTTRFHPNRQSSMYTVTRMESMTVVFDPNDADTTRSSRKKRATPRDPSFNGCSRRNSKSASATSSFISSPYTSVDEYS

Substance-P receptor, sequence (P25103 whole entry): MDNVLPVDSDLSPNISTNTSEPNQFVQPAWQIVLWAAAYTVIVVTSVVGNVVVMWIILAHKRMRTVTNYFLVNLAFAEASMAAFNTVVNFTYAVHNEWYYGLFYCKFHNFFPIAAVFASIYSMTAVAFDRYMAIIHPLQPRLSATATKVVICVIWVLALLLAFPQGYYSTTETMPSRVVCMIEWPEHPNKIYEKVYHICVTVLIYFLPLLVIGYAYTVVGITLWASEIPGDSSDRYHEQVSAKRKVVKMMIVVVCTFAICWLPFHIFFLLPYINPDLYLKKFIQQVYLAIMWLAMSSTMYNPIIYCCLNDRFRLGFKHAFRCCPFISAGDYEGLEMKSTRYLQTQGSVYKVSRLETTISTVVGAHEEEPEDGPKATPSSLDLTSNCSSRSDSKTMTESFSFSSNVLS

Structure (SMILES)	Ki (Substance-P receptor)	Ki (Neuromedin-K receptor)
CN(C)CCNC(=O)[C@@H](Cc1ccccc1)NC(=O)[C@](C)(CCN1CCC2(CC1)OC(=O)N(C)c1ccc(F)cc12)c1ccc(Cl)c(Cl)c1	39.8 nM	31.6 nM
CN1C(=O)OC2(CCN(CCC[C@@H](C(=O)N(C)[C@@H](Cc3ccccc3)C(=O)NCCN)c3ccc(Cl)c(Cl)c3)CC2)c2cc(F)ccc21	50.1 nM	3980 nM
CN1C(=O)OC2(CCN(CCC[C@H](C(=O)N(C)[C@@H](Cc3ccccc3)C(=O)NCCN)c3ccc(Cl)c(Cl)c3)CC2)c2cc(F)ccc21	398 nM	6310 nM
CN1C(=O)OC2(CCN(CC[C@@](C)(C(=O)N[C@H](C(=O)NCCN)c3ccccc3)c3ccc(Cl)c(Cl)c3)CC2)c2cc(F)ccc21	251 nM	39.8 nM
CN1C(=O)OC2(CCN(CCC[C@@](C)(C(=O)N[C@H](C(=O)NCCN)c3ccccc3)c3ccc(Cl)c(Cl)c3)CC2)c2cc(F)ccc21	316 nM	794 nM
CN(C)CCNC(=O)[C@@H](Cc1ccccc1)NC(=O)[C@](C)(CCCN1CCC2(CC1)OC(=O)N(C)c1ccc(F)cc12)c1ccc(Cl)c(Cl)c1	20 nM	1000 nM
CN1C(=O)OC2(CCN(CCC[C@@](C)(C(=O)N[C@H](Cc3ccccc3)C(=O)NCCO)c3ccc(Cl)c(Cl)c3)CC2)c2cc(F)ccc21	15.8 nM	126 nM
CN1C(=O)OC2(CCN(CC[C@@](C)(C(=O)N(C)[C@H](Cc3ccccc3)C(=O)NCCCN)c3ccc(Cl)c(Cl)c3)CC2)c2cc(F)ccc21	3.98 nM	25.1 nM
CN1C(=O)OC2(CCN(CC[C@@H](C(=O)N(C)[C@H](C(=O)NCCN)c3ccccc3)c3ccc(Cl)c(Cl)c3)CC2)c2cc(F)ccc21 (racemic)	631 nM	2510 nM

Second part, the compound after the results:

Ki (Substance-P receptor)	Ki (Neuromedin-K receptor)	Structure (SMILES)
200 nM	1260 nM	CN1C(=O)OC2(CCN(CC[C@H](C(=O)N(C)[C@@H](Cc3ccccc3)C(=O)NCCN)c3ccc(Cl)c(Cl)c3)CC2)c2cc(F)ccc21
126 nM	63.1 nM	CN1C(=O)OC2(CCN(CC[C@@](C)(C(=O)N[C@@H](Cc3ccccc3)C(=O)NCCN)c3ccc(Cl)c(Cl)c3)CC2)c2cc(F)ccc21
398 nM	10000 nM	CN1C(=O)OC2(CCN(CC[C@](C)(C(=O)N[C@@H](Cc3ccccc3)C(=O)NCCN)c3ccc(Cl)c(Cl)c3)CC2)c2cc(F)ccc21
631 nM	2000 nM	CN1C(=O)OC2(CCN(CC[C@](C)(C(=O)N[C@H](Cc3ccccc3)C(=O)NCCN)c3ccc(Cl)c(Cl)c3)CC2)c2cc(F)ccc21
20 nM	50.1 nM	CN1C(=O)OC2(CCN(CC[C@@](C)(C(=O)N[C@H](Cc3ccccc3)C(=O)NCCN)c3ccc(Cl)c(Cl)c3)CC2)c2cc(F)ccc21
63.1 nM	1580 nM	CN1C(=O)OC2(CCN(CCC[C@@](C)(C(=O)N[C@H](Cc3ccccc3)C(=O)NCCN)c3ccc(Cl)c(Cl)c3)CC2)c2cc(F)ccc21
15.8 nM	20 nM	CNCCNC(=O)[C@@H](Cc1ccccc1)NC(=O)[C@](C)(CCN1CCC2(CC1)OC(=O)N(C)c1ccc(F)cc12)c1ccc(Cl)c(Cl)c1
31.6 nM	2.51 nM	CN1C(=O)OC2(CCN(CC[C@@](C)(C(=O)N[C@H](Cc3ccccc3)C(=O)NCCO)c3ccc(Cl)c(Cl)c3)CC2)c2cc(F)ccc21
2.51 nM	7.94 nM	CN1C(=O)OC2(CCN(CC[C@@](C)(C(=O)N(C)[C@H](Cc3ccccc3)C(=O)NCCN)c3ccc(Cl)c(Cl)c3)CC2)c2cc(F)ccc21
126 nM	1580 nM	CN1C(=O)OC2(CCN(CC[C@@H](C(=O)N(C)[C@@H](Cc3ccccc3)C(=O)NCCN)c3ccc(Cl)c(Cl)c3)CC2)c2cc(F)ccc21 (mixture of isomers)
